These molecules were tested against Human immunodeficiency virus type 1 protease (Human immunodeficiency virus 1, UniProt Q72874) (assay: Inhibition of HIV-1 protease).
How it was run: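 HIV-1 protease at 6.0 nM final added to inhibitor plus 40 μM undecapeptide substrate H-His-Lys-Ala-Arg-Val-Leu-(p-NO2)Phe-Glu-Ala-Nle-Ser-NH2, 1.0% DMSO, in 80 mM NaOAc, 160 mM NaCl, 1.0 mM EDTA, 1.0 mM DTT, 0.1% PEG 8000, pH 4.7, 37 °C. Inhibitor at […]. After 5 min, quenched with 2% TFA. Substrate and product resolved by reversed-phase HPLC (A220). % control from % conversion gives IC50.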

Q: Which IC50 does the source give for `O=c1oc2ccccc2c(O)c1CCCOc1ccccc1` here?
A: 2.3 µM

Q: How did the IC50 turn out when `O=c1oc2ccccc2c(O)c1CCCN(Cc1ccccc1)c1ccccc1` was run?
A: 13 µM

Q: `COc1ccc(CCCCc2c(O)oc3ccccc3c2=O)cc1` was tested. Which IC50 did it give?
A: > 100 µM

Q: `O=c1oc2ccccc2c(O)c1CCCCOc1ccccc1` was tested. Which IC50 did it give?
A: > 100 µM

Q: For `O=C(CCc1c(O)c2ccccc2oc1=O)c1ccccc1`, which IC50 is on record?
A: 90 µM

Q: Which IC50 does the source give for `O=c1oc2ccccc2c(O)c1CCOCc1ccccc1` here?
A: 4 µM

Q: Which IC50 does the source give for `COc1ccccc1CCCCc1c(O)c2ccc(O)cc2oc1=O` here?
A: 0.52 µM

Q: For `O=c1oc2ccccc2c(O)c1SCCOc1ccccc1`, which IC50 is on record?
A: 24 µM

Q: For `O=c1oc2ccccc2c(O)c1CCOc1ccccc1`, which IC50 is on record?
A: 53 µM

Q: How did the IC50 turn out when `N#Cc1cccc(OCCCc2c(O)c3ccccc3oc2=O)c1` was run?
A: 0.67 µM

Q: For `O=c1oc2ccccc2c(O)c1CCCCc1ccccc1`, which IC50 is on record?
A: 110 µM

Q: For `O=c1[nH]c2ccccc2c(O)c1CCCOc1ccccc1`, which IC50 is on record?
A: > 200 µM

Q: For `COc1ccccc1CCCCc1c(O)oc2cc(OCc3ccccc3)ccc2c1=O`, which IC50 is on record?
A: > 100 µM

Q: For `NC(=O)c1cccc(OCCCc2c(O)oc3ccccc3c2=O)c1`, which IC50 is on record?
A: 3.9 µM

Q: `COc1ccccc1CCCCc1c(O)oc2ccccc2c1=O` was tested. Which IC50 did it give?
A: 1.7 µM

Q: Which IC50 does the source give for `O=c1c(CC/C(=N/O)c2ccccc2)c(O)oc2ccccc12` here?
A: 71 µM

Q: With `Nc1cccc(OCCCc2c(O)oc3ccccc3c2=O)c1` as the molecule, how does the IC50 read?
A: 6.4 µM

Q: With `O=c1c(CCCO)c(O)oc2ccccc12` as the molecule, how does the IC50 read?
A: 86 µM

Q: With `O=C(O)c1cccc(OCCCc2c(O)oc3ccccc3c2=O)c1` as the molecule, how does the IC50 read?
A: 7 µM

Q: With `O=c1oc2ccccc2c(O)c1CCCOc1cccc([N+](=O)[O-])c1` as the molecule, how does the IC50 read?
A: 4 µM

Q: With `O=c1oc2ccccc2c(O)c1CCCOc1cccc(Cl)c1` as the molecule, how does the IC50 read?
A: 1.4 µM

Q: With `COc1ccccc1OCCCc1c(O)oc2ccccc2c1=O` as the molecule, how does the IC50 read?
A: 44 µM

Q: For `O=c1oc2ccccc2c(O)c1CCCN(c1ccccc1)c1ccc(F)cc1`, which IC50 is on record?
A: 5.5 µM

Q: `O=c1oc2ccccc2c(O)c1CCCSc1ccccc1` was tested. Which IC50 did it give?
A: 26 µM

Q: With `COc1ccc2c(O)c(CCCCc3ccccc3OC)c(=O)oc2c1` as the molecule, how does the IC50 read?
A: 3.3 µM

Q: Which IC50 does the source give for `CCOC(=O)c1cccc(OCCCc2c(O)oc3ccccc3c2=O)c1` here?
A: 1.4 µM

Q: How did the IC50 turn out when `O=c1c(CCCOc2cccc(CO)c2)c(O)oc2ccccc12` was run?
A: 2.3 µM

Q: How did the IC50 turn out when `O=c1oc2ccccc2c(O)c1CCCOC1CCCCC1` was run?
A: 32 µM

Q: `O=c1oc2ccccc2c(O)c1CCCOCc1ccccc1` was tested. Which IC50 did it give?
A: 38 µM

Source: ChEMBL document CHEMBL1127618, “A novel nonpeptide HIV-1 protease inhibitor: elucidation of the binding mode and its application in the design of related analogs” (J Med Chem, 1994)
